Assay: Toxicity liver stage against HepG2, at 10uM
Type: cell-based
Set-up: test concentration 10 uM, cell line HepG2-A16-CD81EGFP
Conditions: human, HepG2-A16-CD81EGFP cells; read-out: INHIBITION
Method in brief: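 Uninfected HepG2-A16-CD81EGFP cells, 3 × 10^3 per well, 1536-well, plated on prespotted compound at 10 μM final, parasite-free screening media added to match infected plates; puromycin 10 μM positive, DMSO 0.5% negative; run in parallel with 48 h PbLuc assay at 37 °C, 5% CO2; viability by CellTiter-Glo luminescence, normalized to controls.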

Row | SMILES | cytotoxicity at 10 µM
1 | N#Cc1cccnc1Nc1ccc(N2CCC(C(N)=O)CC2)cc1 | -40.1%
2 | Cc1ccc(CN(Cc2cccnc2)C2CC(C)(C)NC(C)(C)C2)s1 | 4.94%
3 | CC(NC(=O)C1(NC(=O)c2ccc3[nH]ncc3c2)CCCC1)C1CC1 (stereo not drawn) | -2.03%
4 | COC(=O)c1cnc(C(=O)N(c2ccc(OC)c(F)c2)C(C)C)cn1 | -1.23%
5 | CC1CCN(C(=O)C(C)n2cc(Br)cn2)CC1 (stereo not drawn) | 11.3%
6 | N#Cc1cccnc1OC1CCNCC1 | -8.99%
7 | Cc1cnc(-c2nc(O)c3c(n2)CN(C(=O)CC2CCCC2)CC3)cn1 | -1.37%
8 | CCn1nc(C)c2c1cnn2CC(=O)N1CCN(C)CC1 | 4.92%
9 | CC(C)CNC(=O)c1ccc(NC(=O)NCC2CC2)cc1Cl | 7.71%
10 | Cc1nc(NCCSc2cnn[nH]2)c2c(C)noc2n1 | -3.21%
11 | CC(O)CN1CCC(CNCc2ccccc2OC(F)(F)F)CC1 (stereo not drawn) | -11.6%
12 | CCCC(=O)N1CCCC(c2cc3cccnc3c(O)n2)C1 (stereo not drawn) | 7.53%
13 | CC(C)N1CCc2onc(Cn3cccn3)c2C1 | 5.44%
14 | CCN1C[C@H]2[C@@H](C1)N(S(=O)(=O)c1cccnc1)CC[C@H]2OC | -1.78%
15 | Cc1ncc2c(n1)CN(Cc1noc(C3CC3)n1)CC2 | -13.4%
16 | Cc1ccc(NCCNC(=O)C2Cc3cc(C)c(C)cc3O2)nn1 (stereo not drawn) | 3.34%
17 | Cc1cccc(-c2nc(CN3CCn4c(nnc4C4CC4)C3)no2)c1 | 3.33%
18 | Cc1noc(CSc2ccc(C(F)(F)F)cn2)n1 | -12.5%
19 | Cc1cc(-c2cnc(N3CCCC(C)C3)nc2C(C)C)on1 (stereo not drawn) | 3.05%
20 | Cc1ccc(C(CNCc2cccnc2)N2CCOCC2)s1 (stereo not drawn) | 4.03%
21 | COc1cccc(SCC(=O)N2CCC(N3CCCC3=O)CC2)c1 | -9.41%

Row | SMILES | cytotoxicity at 10 µM
22 | CC(CN1CCCC1=O)NC(=O)c1cc(-c2cccc(Cl)c2)no1 (stereo not drawn) | 5.75%
23 | CC(Cn1cccn1)n1cnc2cccc(Cl)c2c1=O (stereo not drawn) | -5.41%
24 | Cc1cnc(CN2CCC(N(C)Cc3nnc(C4CC4)n3C)C2)cn1 (stereo not drawn) | -2.31%
25 | CC(C)c1nnc2n1CC(CNCc1ccncc1)CC2 (stereo not drawn) | -17.5%
26 | Cc1cc(-c2cccc(-c3ccn(CCCO)n3)c2)nc(N(C)C)n1 | -5.42%
27 | Cn1cc(CN2CCOCC3(CCN(C4CCOCC4)C3)C2)cn1 (stereo not drawn) | -3.92%
28 | CN1CCCC(Cc2nccnc2Cl)CC1 (stereo not drawn) | 0.368%
29 | O=C(c1cscn1)N1CCCCC1c1nc2cc(F)ccc2[nH]1 (stereo not drawn) | 7.59%
30 | Cn1cc(C2COC3(CCN(C(=O)c4ccsc4)CC3)C2)cn1 (stereo not drawn) | -67%
31 | Cc1ccc(-n2nnc(C(=O)O)c2C)c(C)c1 | -0.185%
32 | COc1ccc(Oc2ncccc2NC(=O)N2CCOCC2C)cc1 (stereo not drawn) | -2.43%
33 | Cn1cc(CN2CCN3C[C@H](Oc4cccnc4)C[C@H]3C2)cn1 | 3.07%
34 | Cc1nn(C)c(N2CCOCC2)c1CNC(C)c1cccnc1 (stereo not drawn) | -13.6%
35 | CCC(Oc1ccc(N(C)S(C)(=O)=O)cc1)C(=O)NC (stereo not drawn) | 0.0646%
36 | CCS(=O)(=O)NC1CCc2c(ccc(=O)n2CC2CC2)C1 (stereo not drawn) | -67.2%
37 | CCc1c(C)nn2c(O)cc(C3CCN(C(=O)C4CC4)C3)nc12 (stereo not drawn) | 1.97%
38 | CO[C@@H]1CN(C)S(=O)(=O)[C@@]12CCN(Cc1ccccc1)C2 | 3.02%
39 | Cc1cnc(N2C[C@H]3CN(Cc4csc(C)n4)C(=O)[C@H]3C2)nc1 | 12%
40 | CCOCC1CN(C(=O)CC2=CCCCC2)Cc2nnn(C)c21 (stereo not drawn) | -110%
41 | Cc1nc(C2CCCN2CC(=O)N2CCc3ccccc32)no1 (stereo not drawn) | -19.6%
42 | Fc1ccc(C2(c3noc(CCN4CCCCO4)n3)CCOC2)cc1 (stereo not drawn) | -1.54%

Row | SMILES | cytotoxicity at 10 µM
43 | NC(=O)C(Cc1ccccc1)NS(=O)(=O)Cc1ccccc1F (stereo not drawn) | -13%
44 | NC(=O)c1ccc(NC(=O)CCN2CCCC(N3CCCC3)C2)cc1 (stereo not drawn) | -8.59%
45 | CCOc1ncnc2c1CCN(c1cc(C(F)(F)F)ncn1)CC2 | 12.8%
46 | Cc1nc(C(C)n2cc3[nH]cccc-3c2=O)cs1 (stereo not drawn) | -3.13%
47 | COc1cccc(CC(=O)N2Cc3nccn3CC(CN(C)C)C2)c1 (stereo not drawn) | -135%
48 | COc1cc(C(=O)Nc2nc(C)no2)cc(OC)c1Br | -8.78%
49 | COCC(=O)Nc1ccnc(OCCN(C)C)c1 | -7.67%
50 | Cc1cccc(C(=O)NCCS(=O)(=O)Cc2ccccc2)c1 | -7.43%
51 | O[C@@]1(Cn2cnc(Cl)c2Cl)CCCN2CCCC[C@@H]21 | -1.88%
52 | CCN1CC(C(=O)N2CC(Oc3ccccc3Cl)C2)CC1=O (stereo not drawn) | -2.83%
53 | CCN(Cc1nccn1C)C(=O)c1ccc(NCCc2c[nH]cn2)nc1 | -2.5%
54 | O=S(=O)(C1CC1)N1CCO[C@H]2[C@@H](Oc3ncccc3F)CC[C@@H]21 | 1.67%
55 | NCC1CN(C(=O)c2cccc(-n3cccn3)c2)CCO1 (stereo not drawn) | -1.56%
56 | CCS(=O)(=O)NC[C@]12COC[C@H]1CN(Cc1ccncc1)C2 | 6.01%
57 | CC(C)c1cnc(N2C[C@H](CO)C[C@H](CN3CCOCC3)C2)nc1 | -7.45%
58 | Cc1noc(CCCC(=O)NCC2CCS(=O)(=O)C2)n1 (stereo not drawn) | -16.4%
59 | CCOC(=O)Cc1csc(NC(=O)c2cc3n(n2)CCCO3)n1 | -11.9%
60 | CCn1cc(NC(=O)NCCN2CCCCCC2=O)cn1 | 0.107%
61 | O=C(c1c[nH]cn1)N1CCCn2c(nnc2Cn2cccc2)C1 | 0.399%
62 | CCN(CCCNc1ncnc2cc(F)c(F)cc12)S(C)(=O)=O | 37.7%
63 | CC(=O)c1ccccc1NC(=O)CCN1CCSCC1 | -7.88%

Row | SMILES | cytotoxicity at 10 µM
64 | CCC(Nc1cccc(OC)c1)C(=O)NCc1nc(C)cc(=O)[nH]1 (stereo not drawn) | 4.91%
65 | COc1ccc(C2CN(c3nc(C)cc(C)n3)CCN2C(C)=O)cc1 (stereo not drawn) | 2.06%
66 | Cc1ccc(=O)n(CC(=O)N(C)Cc2csc(-c3cccs3)n2)n1 | 6.23%
67 | Cc1cc(=O)n2ncnc2n1CC(O)c1ccccc1F (stereo not drawn) | -13.7%
68 | COc1ncccc1NC(=O)N1CCOCC1C (stereo not drawn) | -4.86%
69 | Cc1nc(C)n(CC2CCCN2Cc2cnc(C)s2)n1 (stereo not drawn) | 0.0757%
70 | COC1CCN(C(=O)Cn2nc(C)cc2C)CC1 | 3.81%
71 | OC(COCc1ccccc1)CN1CCC(c2ccn[nH]2)CC1 (stereo not drawn) | -13.6%
72 | Cc1ccc(CN2CCN(C(=O)c3ccccc3O)C(C)C2=O)cc1 (stereo not drawn) | 6.31%
73 | Cc1ccc(-c2nc(CN(C)C3CCS(=O)(=O)C3)cs2)o1 (stereo not drawn) | -8.05%
74 | COCC1c2nnn(CC3CC3)c2CCN1C(=O)c1ccncn1 (stereo not drawn) | -132%
75 | CN1CC(Nc2nc3c(cnn3-c3ccccc3)c(=O)[nH]2)CCC1=O (stereo not drawn) | -2.75%
76 | CC(C)n1c(=O)c2ccccc2n(CCCN(C)C)c1=O | -13.2%
77 | Cc1cc(N(C)CCOc2ccccc2F)nc(N)n1 | 20.1%
78 | O=c1n(CCNCc2ccc(-c3ccccc3)cc2)nc2ccccn12 | 0.932%
79 | COCCN1CCCC12CCCN(c1nncs1)C2 (stereo not drawn) | 9.79%
80 | Cc1nn(C)c(N(C)C)c1CNCc1ccccc1Cn1cccn1 | -8.06%
81 | CC(=O)Nc1nc(C(=O)N2CCCC2Cn2cc(C)cn2)cs1 (stereo not drawn) | 7.07%
82 | CNC(=O)C1(CCCc2cccnc2)CCCCN1 (stereo not drawn) | 2.34%
83 | Cc1cc(C(=O)N2CC[C@@H]3CN(C)S(=O)(=O)[C@@H]3CC2)no1 | -7.55%

Reference: ChEMBL document CHEMBL4513216, “Probing the Open Global Health Chemical Diversity Library for Multistage-Active Starting Points for Next-Generation Antimalarials” (ACS Infect Dis, 2020)
